SMILES strings stand for the structures. Active and inactive are the calls of the source. The rule behind the calls is not given here.

One series has as its system SW-620. The series is described as follows: Antiproliferative activity against human SW620 cells at 0.1 to 10 uM after 72 hrs by MTT assay. It counts as functional, cell-based. An outline of the steps:
(§1)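 Monolayer cells in DMEM with 10% FBS, 2 mM L-glutamine, penicillin and streptomycin at 37 °C, 5% CO2. Seeded at 3000-6000 cells/well by doubling time on day 0. Five 10-fold dilutions (0.01–100 µM) were added and incubated 72 h. MTT read-out, converted to percentage growth. IC50 by linear regression between bracketing concentrations. Quadruplicate points, three independent experiments, ANOVA/Tukey p<0.05.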

In another series the test system is WI-38. Put plainly: Antiproliferative activity against human WI38 cells at 0.1 to 10 uM after 72 hrs by MTT assay. The following applies: wi-38, 72 h. It counts as cell-based. The essentials:
as §1
A general note: Tetrazolium assays rely on reduction of a dye to a coloured formazan, in cell work by metabolically active cells.

In another series the test system is Nucleic Acid. The series is described as follows: Binding affinity to calf thymus DNA assessed as fluorescence quenching at compound to DNA ratio of < 0.1 by fluorimetric titrations. The class given is nucleic-acid assay. Conditions: Bos taurus. An outline of the steps:
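Fluorimetric titration: portions of ct-DNA (sonicated, filtered, concentration as phosphate) added to compound in cacodylate buffer pH 7.0, I = 0.05 mol dm^-3. Emission 350–600 nm, sample absorbance <0.05 at excitation, mostly DNA excess (r < 0.1). Ks and n = [bound compound]/[DNA phosphate] by non-linear least-squares Scatchard fitting.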

The test system of the next series is SK-BR-3. The series is described as follows: Antiproliferative activity against human SKBR3 cells at 0.1 to 10 uM after 72 hrs by MTT assay. It counts as functional, cell-based. The essentials: as §1
The test system of a further series is HEp-2. The series is described as follows: Antiproliferative activity against human Hep2 cells after 72 hrs by MTT assay. The class given is functional, cell-based. Conditions: Homo sapiens, HEp-2, 72 h. An outline of the steps:
as §1

For the molecule `Cl.c1cnc2nc3ccc4ccc(C5=NCCN5)cc4n3c2c1`, the result in the series on SW-620, in the series with Nucleic Acid and in the series on SK-BR-3 was Active. Moreover, in the series with WI-38, the Activity entry is “Toxic”. Also, the IC50 (in general, the concentration that gives 50% inhibition) in the series with HEp-2 is 270 nM.

For the origin of these results see ChEMBL document CHEMBL1806443, “Novel imidazo[4,5-b]pyridine and triaza-benzo[c]fluorene derivatives: synthesis, antiproliferative activity and DNA binding studies” (Eur J Med Chem, 2011).
